Measured values reported in ChEMBL document CHEMBL2346534, “Design, synthesis and in vitro anti-proliferative activity of 4,6-quinazolinediamines as potent EGFR-TK inhibitors” (Eur J Med Chem, 2013).

Legend:
SK-MEL-28 = experiment: Cytotoxicity against human SK-MEL-28 cells assessed as cell growth at 10^-5 M after 48 hrs by SRB assay; type: functional; conditions: SK-MEL-28, 48 h, read-out: Activity
Outline: (§1)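 NCI 60-panel single-dose primary screen at 10^-5 M. Cells are grown in RPMI 1640 with 5% FBS and 2 mM L-glutamine and preincubated 24 h at 37 °C. Drug exposure is 48 h. Cells are TCA-fixed, stained with SRB and absorbance is read at 515 nm. Results are reported as percent growth of treated cells versus untreated controls, corrected using time-zero plates.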

MDA-MB-435 = experiment: Cytotoxicity against human MDA-MB-435 cells assessed as cell growth at 10^-5 M after 48 hrs by SRB assay; type: functional; conditions: MDA-MB-435, 48 h, read-out: Activity
Outline: (§2)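 NCI 60 single-dose screen at 10^-5 M. Cells in RPMI 1640 with 5% FBS and 2 mM L-glutamine, preincubated 24 h at 37 °C/5% CO2. Drug from DMSO stock, then 48 h exposure. TCA fixation, SRB staining, absorbance at 515 nm. Result given as percent growth of treated cells relative to untreated control.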

M14 = experiment: Cytotoxicity against human M14 cells assessed as cell growth at 10^-5 M after 48 hrs by SRB assay; type: functional; conditions: M14, 48 h, read-out: Activity; outline: as §2
Malme-3M = experiment: Cytotoxicity against human MALME-3M cells assessed as cell growth at 10^-5 M after 48 hrs by SRB assay; type: functional; conditions: read-out: Activity; outline: as §2
SNB-75 = experiment: Cytotoxicity against human SNB75 cells assessed as cell growth at 10^-5 M after 48 hrs by SRB assay; type: functional; conditions: SNB-75, 48 h, read-out: Activity; outline: as §1
SNB-19 = experiment: Cytotoxicity against human SNB19 cells assessed as cell growth at 10^-5 M after 48 hrs by SRB assay; type: functional; conditions: SNB-19, 48 h, read-out: Activity; outline: as §1
SF-295 = experiment: Cytotoxicity against human SF295 cells assessed as cell growth at 10^-5 M after 48 hrs by SRB assay; type: functional; conditions: SF-295, 48 h, read-out: Activity; outline: as §1
HCT-116 = experiment: Cytotoxicity against human HCT116 cells assessed as cell growth at 10^-5 M after 48 hrs by SRB assay; type: functional; conditions: HCT-116, 48 h, read-out: Activity; outline: as §2
NCI-H522 = experiment: Cytotoxicity against human NCI-H522 cells assessed as cell growth at 10^-5 M after 48 hrs by SRB assay; type: functional; conditions: NCI-H522, 48 h, read-out: Activity; outline: as §1
NCI-H322M = experiment: Cytotoxicity against human NCI-H322M cells assessed as cell growth at 10^-5 M after 48 hrs by SRB assay; type: functional; conditions: read-out: Activity; outline: as §1
NCI-H226 = experiment: Cytotoxicity against human NCI-H226 cells assessed as cell growth at 10^-5 M after 48 hrs by SRB assay; type: functional; conditions: NCI-H226, 48 h, read-out: Activity; outline: as §1
HOP-62 = experiment: Cytotoxicity against human HOP62 cells assessed as cell growth at 10^-5 M after 48 hrs by SRB assay; type: functional; conditions: HOP-62, 48 h, read-out: Activity; outline: as §2
RPMI-8226 = experiment: Cytotoxicity against human RPMI8226 cells assessed as cell growth at 10^-5 M after 48 hrs by SRB assay; type: functional; conditions: RPMI-8226, 48 h, read-out: Activity; outline: as §1
[1] = Cytotoxicity against human EKVX cells assessed as cell growth at 10^-5 M after 48 hrs by SRB assay; type: functional; conditions: read-out: Activity; outline: as §2
MOLT-4 = experiment: Cytotoxicity against human MOLT4 cells assessed as cell growth at 10^-5 M after 48 hrs by SRB assay; type: functional; conditions: MOLT-4, 48 h, read-out: Activity; outline: as §1
HL-60(TB) = experiment: Cytotoxicity against human HL-60(TB) cells assessed as cell growth at 10^-5 M after 48 hrs by SRB assay; type: functional; conditions: HL-60, 48 h, read-out: Activity
Outline: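 NCI 60-panel single-dose screen. Cells were grown in RPMI 1640 with 5% FBS and 2 mM L-glutamine, preincubated 24 h, then exposed to compound at 10^-5 M (from DMSO stock) for 48 h at 37 °C, 5% CO2. Settled suspension cells were TCA-fixed and SRB-stained, with absorbance read at 515 nm. The value is percent growth of treated versus untreated control cells.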

MDA-MB-468 = experiment: Cytotoxicity against human MDA-MB-468 cells assessed as cell growth at 10^-5 M after 48 hrs by SRB assay; type: functional; conditions: MDA-MB-468, 48 h, read-out: Activity; outline: as §1
BT-549 = experiment: Cytotoxicity against human BT549 cells assessed as cell growth at 10^-5 M after 48 hrs by SRB assay; type: functional; conditions: BT-549, 48 h, read-out: Activity; outline: as §2
Hs-578T = experiment: Cytotoxicity against human Hs578T cells assessed as cell growth at 10^-5 M after 48 hrs by SRB assay; type: functional; conditions: read-out: Activity; outline: as §2
MDA-MB-231 = experiment: Cytotoxicity against human MDA-MB-231 cells assessed as cell growth at 10^-5 M after 48 hrs by SRB assay; type: functional; conditions: MDA-MB-231, 48 h, read-out: Activity; outline: as §2
UO-31 = experiment: Cytotoxicity against human UO31 cells assessed as cell growth at 10^-5 M after 48 hrs by SRB assay; type: functional; conditions: UO-31, 48 h, read-out: Activity
Outline: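 NCI primary single-dose screen at 10^-5 M. Cells grown in RPMI 1640 with 5% FBS and 2 mM L-glutamine, given 24 h before drug addition, then 48 h exposure at 37 °C, 5% CO2. Cells TCA-fixed, stained with SRB, read at 515 nm. Reported as percent growth of treated cells relative to untreated controls.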

SN12C = experiment: Cytotoxicity against human SN12C cells assessed as cell growth at 10^-5 M after 48 hrs by SRB assay; type: functional; conditions: read-out: Activity; outline: as §1
RXF 393 = experiment: Cytotoxicity against human RXF393 cells assessed as cell growth at 10^-5 M after 48 hrs by SRB assay; type: functional; conditions: RXF 393, 48 h, read-out: Activity; outline: as §1
ACHN = experiment: Cytotoxicity against human ACHN cells assessed as cell growth at 10^-5 M after 48 hrs by SRB assay; type: functional; conditions: read-out: Activity; outline: as §2
OVCAR-8 = experiment: Cytotoxicity against human OVCAR8 cells assessed as cell growth at 10^-5 M after 48 hrs by SRB assay; type: functional; conditions: OVCAR-8, 48 h, read-out: Activity; outline: as §1
OVCAR-4 = experiment: Cytotoxicity against human OVCAR4 cells assessed as cell growth at 10^-5 M after 48 hrs by SRB assay; type: functional; conditions: OVCAR-4, 48 h, read-out: Activity; outline: as §1
OVCAR-5 = experiment: Cytotoxicity against human OVCAR5 cells assessed as cell growth at 10^-5 M after 48 hrs by SRB assay; type: functional; conditions: OVCAR-5, 48 h, read-out: Activity; outline: as §1
OVCAR-3 = experiment: Cytotoxicity against human OVCAR3 cells assessed as cell growth at 10^-5 M after 48 hrs by SRB assay; type: functional; conditions: OVCAR-3, 48 h, read-out: Activity; outline: as §1
SK-MEL-5 = experiment: Cytotoxicity against human SK-MEL-5 cells assessed as cell growth at 10^-5 M after 48 hrs by SRB assay; type: functional; conditions: SK-MEL-5, 48 h, read-out: Activity; outline: as §1
[2] = molecular target: Epidermal growth factor receptor (Homo sapiens, UniProt P00533); conditions: at 10 µM;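 note: EGFR tyrosine kinase activity on a poly(Glu,Tyr) substrate, read out by Kinase-Glo Plus luminescence after a 40 min reaction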
Sequence of Epidermal growth factor receptor (P00533 whole entry): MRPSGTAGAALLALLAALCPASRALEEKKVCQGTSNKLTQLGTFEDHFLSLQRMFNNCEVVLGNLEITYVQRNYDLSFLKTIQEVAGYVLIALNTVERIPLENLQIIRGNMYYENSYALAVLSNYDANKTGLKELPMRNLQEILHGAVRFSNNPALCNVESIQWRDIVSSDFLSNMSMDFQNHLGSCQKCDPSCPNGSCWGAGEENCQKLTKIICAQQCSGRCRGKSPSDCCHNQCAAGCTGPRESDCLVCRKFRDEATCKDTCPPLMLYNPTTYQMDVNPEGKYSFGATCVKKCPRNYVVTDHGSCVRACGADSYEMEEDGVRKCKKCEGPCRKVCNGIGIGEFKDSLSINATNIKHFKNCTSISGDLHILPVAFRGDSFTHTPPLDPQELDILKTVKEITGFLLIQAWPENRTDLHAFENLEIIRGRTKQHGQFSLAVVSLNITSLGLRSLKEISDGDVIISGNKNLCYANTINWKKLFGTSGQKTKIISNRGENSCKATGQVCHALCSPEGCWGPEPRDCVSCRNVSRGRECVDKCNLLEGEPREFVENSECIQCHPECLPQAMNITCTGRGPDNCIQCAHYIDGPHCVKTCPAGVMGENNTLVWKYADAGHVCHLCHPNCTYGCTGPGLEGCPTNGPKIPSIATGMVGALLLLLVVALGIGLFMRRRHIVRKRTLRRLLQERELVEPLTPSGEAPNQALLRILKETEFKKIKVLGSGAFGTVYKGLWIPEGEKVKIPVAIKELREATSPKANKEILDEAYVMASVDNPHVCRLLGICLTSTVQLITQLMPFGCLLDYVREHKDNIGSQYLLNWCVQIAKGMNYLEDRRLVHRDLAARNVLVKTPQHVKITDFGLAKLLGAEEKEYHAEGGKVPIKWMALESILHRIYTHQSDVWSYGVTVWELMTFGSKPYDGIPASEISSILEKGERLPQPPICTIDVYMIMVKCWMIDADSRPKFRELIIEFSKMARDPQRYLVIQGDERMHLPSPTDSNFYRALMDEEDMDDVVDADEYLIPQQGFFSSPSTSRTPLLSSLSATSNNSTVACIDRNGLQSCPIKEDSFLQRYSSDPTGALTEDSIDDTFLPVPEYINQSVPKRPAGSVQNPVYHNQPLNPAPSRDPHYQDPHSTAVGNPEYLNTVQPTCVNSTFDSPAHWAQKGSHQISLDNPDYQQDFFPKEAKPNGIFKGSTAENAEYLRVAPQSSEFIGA

Row | Compound | growth at 10 µM (SK-MEL-28) [%] | growth at 10 µM (MDA-MB-435) [%] | growth at 10 µM (M14) [%] | growth at 10 µM (Malme-3M) [%] | growth at 10 µM (SNB-75) [%] | growth at 10 µM (SNB-19) [%] | growth at 10 µM (SF-295) [%] | growth at 10 µM (HCT-116) [%] | growth at 10 µM (NCI-H522) [%] | growth at 10 µM (NCI-H322M) [%] | growth at 10 µM (NCI-H226) [%] | growth at 10 µM (HOP-62) [%] | growth at 10 µM (RPMI-8226) [%] | growth at 10 µM [1] [%] | growth at 10 µM (MOLT-4) [%] | growth at 10 µM (HL-60(TB)) [%] | growth at 10 µM (MDA-MB-468) [%] | growth at 10 µM (BT-549) [%] | growth at 10 µM (Hs-578T) [%] | growth at 10 µM (MDA-MB-231) [%] | further results
1 | CCOC(=O)/C(C#N)=C\Nc1ccc2ncnc(Nc3ccc(Cl)cc3)c2c1 | 105 | 70.5 | 106 | 142 | 86.3 | 88 | 74.3 | 84.5 | 79.8 | 22.6 | 99.3 | 107 | 62.9 | 20.6 | 50.1 | 76.2 | 26.6 | 76.1 | 89.3 | 93.1 | growth at 10 µM (UO-31): 43%; growth at 10 µM (SN12C): 87%; growth at 10 µM (RXF 393): 83.2%; growth at 10 µM (ACHN): 51.2%; growth at 10 µM (OVCAR-8): 83.3%; growth at 10 µM (OVCAR-4): 89%; growth at 10 µM (OVCAR-5): 92.8%; growth at 10 µM (OVCAR-3): 50.2%; growth at 10 µM (SK-MEL-5): 72%; inhibition [2]: 100%
2 | CCOC(=O)/C(C#N)=C\Nc1ccc2ncnc(Nc3ccccc3Cl)c2c1 | 119 | 100 | 119 | 156 | 87.2 | 94.5 | 102 | 113 | 107 | 47 | 116 | 99.1 | 84.3 | 39 | 86.2 | 95.3 | 34.7 | 112 | 91 | 86.9 | growth at 10 µM (UO-31): 66.7%; growth at 10 µM (SN12C): 98.8%; growth at 10 µM (RXF 393): 91.7%; growth at 10 µM (ACHN): 68.7%; growth at 10 µM (OVCAR-8): 105%; growth at 10 µM (OVCAR-4): 124%; growth at 10 µM (OVCAR-5): 90.1%; growth at 10 µM (OVCAR-3): 95.3%; growth at 10 µM (SK-MEL-5): 88.3%; inhibition [2]: 94%
